From PubChem BioAssay
An excerpt weighted towards active compounds, which were near 2.4% of everything screened.
GSIS activator: primary screen for activators of insulin secretion dependent on glucose, INS-1E cells, GLuc reporter luminescence. INS-1E GLuc reporter insulin secretion, 2-3 h. activation, % at 16.6 µM. 370,000 compounds, 0.61% hits. AID 743287;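 active means lowest replicate activation of at least 40%, so every replicate reaches that level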
dFosB act-1: mouse delta FosB homodimer activation. purified delta FosB, TAMRA-CDK5 oligo fluorescence polarization; percent of positive-control signal above neutral wells. AID 493131. P13346. activation, % at 25 µM. 340,000 compounds, 0.99% hits;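 active means mean activation above about 17%, with every replicate also reaching it, limit read from the data, passing the limit was not always enough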
Target sequence (P13346 whole entry, looked up): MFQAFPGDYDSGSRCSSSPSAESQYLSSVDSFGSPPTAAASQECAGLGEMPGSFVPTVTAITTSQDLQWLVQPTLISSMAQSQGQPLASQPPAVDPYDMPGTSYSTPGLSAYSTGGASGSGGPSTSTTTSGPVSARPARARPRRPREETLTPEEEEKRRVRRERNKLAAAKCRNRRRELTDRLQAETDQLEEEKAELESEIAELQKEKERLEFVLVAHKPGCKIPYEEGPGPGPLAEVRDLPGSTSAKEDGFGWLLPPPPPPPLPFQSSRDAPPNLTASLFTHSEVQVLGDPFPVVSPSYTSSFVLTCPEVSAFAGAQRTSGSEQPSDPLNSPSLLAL
Cneo AK release: Cryptococcus neoformans lysis via adenylate kinase release; C. neoformans lysis, adenylate kinase release luminescence, 4 h; normalised: neutral wells 0, clomiphene wells 100; lysis activity, % at 15 µM; 360,000 compounds, 0.2% hits; AID 651654;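 active means mean lysis activity across replicates of at least 80%, whatever share of replicates individually reach that level; inactive means mean lysis activity below 80%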
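Schedule: static 4 h at 37 °C with compound, 1 h detection; system: C. neoformans cells; benchmarks: Clomiphene as positive control; buffer or medium: fresh YPD medium; measure: luminescence rise reflecting yeast cell lysis; measured by: luminescent adenylate kinase detection reagent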
Env fusion inh: blocks HIV Env-driven cell-cell fusion; HeLa-JRFL Env/CEM21 cell fusion, luciferase; inhibition, % at 12.3 µM; 360,000 compounds, 1.1% hits;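 active means mean replicate inhibition score of at least 50 and every replicate individually at or above 50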
miR-122 sensor: inhibitors of miR-122 in Huh7 cells; Huh7 miR-122 Renilla luciferase sensor, 48 h; neutral wells = 0, positive control = 100; AID 602342; 340,000 compounds, 0.3% hits; activation (reporter increase), % at 12.5 µM;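 active means mean replicate activation score at least 90 and every replicate individually at or above 90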;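 further: higher luciferase means less miR-122 activity so hits act as miR-122 inhibitors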
Rtt109 HAT inh: C. albicans Rtt109 histone acetyltransferase inhibition. purified Rtt109/Vps75, ThioGlo CoA-SH fluorescence, 4 h. inhibition, % at 34.9 µM. 330,000 compounds, 0.16% hits. AID 540336;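 active means inhibition of at least 50% in every replicate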
dFosB act-2: delta FosB (mouse) homodimer activation; purified delta FosB, TAMRA-CDK5 oligo fluorescence polarization; normalised: neutral wells 0, positive control 100; AID 588690; 2,400 tested, under 10 active; activation, % at 24.9 µM; shares compounds with dFosB act-1;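 active means highest replicate activation at or above 34% and every replicate reaching that threshold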;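 further: higher polarization means more probe DNA bound by delta FosB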
A number is an active result; . = inactive; ? = inconclusive; / = no result shown.

SMILES	GSIS activator	dFosB act-1	Cneo AK release	Env fusion inh	miR-122 sensor	Rtt109 HAT inh	dFosB act-2
Cc1ccc(S(=O)(=O)NC(CC(=O)N2CCOCC2)c2ccco2)cc1 (configuration not stated)	.	.	.	/	.	.	/
CCCCOCCCNC(=O)C[C@@H]1C[C@@]2(C(=O)OCC)CCC=C2N(Cc2ccc3c(c2)OCO3)C1=O	.	/	/	.	/	/	/
CCN1[C@H](C(=O)NCCCN(C)C)[C@@H](CO)[C@@H]2Cn3c(ccc(C4=CCCC4)c3=O)[C@@H]21	.	/	/	/	/	/	/
COc1cccc(-c2cc(C(=O)Nc3cccnc3Cl)no2)c1	.	31	.	.	.	.	.
COc1cccc(C2=Nn3c(nnc3-c3ccccc3O)SC2)c1	/	.	.	.	/	.	/
Cc1cc(C(O)c2ncc(-c3ccccc3)[nH]2)ccc1F (configuration not stated)	/	/	.	/	157.9	/	/
Cc1ccc(NNC(=O)C(O)(c2cccc(C(F)(F)F)c2)c2cccc(C(F)(F)F)c2)cc1	/	77	.	.	.	.	.
C/C(=N\NC(=O)c1ccc(CN(C)S(=O)(=O)c2ccc(C)cc2)cc1)c1ccc(OC(F)F)cc1	.	26.1	/	.	/	.	.
COc1ccc(/C=N/NC(=O)c2cc(-c3ccc4c(c3)OCO4)n[nH]2)cc1OC	49	73	/	.	/	.	.
COc1ccc(NS(=O)(=O)c2cccc(C(=O)N/N=C/c3ccc4c(c3)OCCO4)c2)cc1	.	25	/	.	/	.	.
COc1ccc(/C=C2/SC(=O)N(CCC(=O)Nc3ccccc3C(=O)O)C2=S)cc1	.	.	.	.	.	.	/
Cc1cccc(NCc2ccccc2O)c1	/	.	.	/	.	.	/
C[C@@H]1CN([C@@H](C)CO)C(=O)c2cc(Br)cnc2O[C@H]1CN(C)S(=O)(=O)c1ccc(F)cc1	.	/	.	.	.	/	/
COc1cc(/C=C2\SC(N)=NC2=O)ccc1OCC(=O)Nc1ccc(C)cc1	.	79	/	/	/	.	/
O=C(Nc1nc(-c2ccc(S(=O)(=O)N3CCOCC3)cc2)cs1)c1ccccc1	.	.	/	?	.	.	/
CCN(CC)CCN(C(=O)c1ccc([N+](=O)[O-])cc1)c1nc2c(OC)cccc2s1	.	.	/	.	/	.	/
CN(C)c1ccc(/C=N/NC(=O)c2cc(-c3ccc4c(c3)OCO4)n[nH]2)cc1	/	.	/	.	/	.	/
CNC(=O)CSc1nc2cccnc2n1C1CCCCC1	.	.	.	.	.	.	/
C[C@@H]1CN([C@@H](C)CO)C(=O)c2cc(C#CC3CC3)cnc2O[C@H]1CN(C)C(=O)c1ccncc1	.	/	/	.	.	/	/
COc1ccc(-n2c(=S)[nH]c3cc(C(=O)Nc4ccc(OC)c(OC)c4)ccc3c2=O)cc1	76	127	.	/	.	.	.
O=C(Cc1c(Cl)cccc1Cl)NCCc1ccc(Cl)cc1	.	20.1	.	/	.	.	.
COc1ccc(NC(=O)N(C)C[C@@H]2OCCCC[C@@H](C)Oc3ccc(NS(=O)(=O)c4ccc(OC)cc4)cc3C(=O)N([C@@H](C)CO)C[C@@H]2C)cc1	.	/	/	/	/	/	/
NC(=O)COC(=O)c1oc2ccccc2c1CSc1ccc(Cl)cc1	.	17.5	.	.	.	.	.
CCCC(=O)N1CC2(CN[C@H](CO)c3c2c2ccc(OC)cc2n3C)C1	.	/	/	/	/	/	/
CC(C)NC(=O)Nc1ccc2c(c1)C(=O)N([C@H](C)CO)C[C@H](C)[C@H](CN(C)S(C)(=O)=O)OCCCC[C@H](C)O2	.	/	.	.	.	/	/
SMILES	GSIS activator	dFosB act-1	Cneo AK release	Env fusion inh	miR-122 sensor	Rtt109 HAT inh	dFosB act-2
O=C1CC(C(=O)Nc2ccc(F)cc2)S/C(=N\N=C\c2ccco2)N1 (configuration not stated)	.	32.7	/	.	/	.	.
CCN(CC)CCN(C(=O)c1ccc2ccccc2c1)c1nc2ccc(OC)cc2s1	.	26.3	.	.	.	.	.
O=C(CSc1nc2ccccc2c(=O)n1Cc1ccc(F)cc1)NCc1cccs1	.	35	/	62	/	/	.
COc1cccc(NC(=O)Cn2nc(Cc3cccnc3)c3ccccc3c2=O)c1	.	.	.	.	/	.	/
CC(C)Oc1ccc(CNC(=O)Cn2c(=O)c3cccn3c3cccnc32)cc1	.	30	.	.	.	.	.
Cc1ccccc1NC(=O)C[C@H]1CC[C@H]2[C@@H](COc3ccc(NC(=O)c4ccc(Cl)cc4)cc3C(=O)N2C)O1	.	/	/	/	/	/	/
